Hits are enriched below; roughly 2% of the tested compounds scored in any of these assays.
LMPTP block: blocks human LMPTP phosphatase | hit rate 0.22% among 360,000 | P24666 | AID 651560 | recombinant LMPTP-A, OMFP fluorogenic substrate, fluorescence intensity | inhibition, % at 20 µM;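 active = compounds that cut the enzyme signal by at least half of the control window in the single-dose screen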;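 also: plate controls were DMSO wells with enzyme plus substrate for no effect and substrate without enzyme for full effect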
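Test system: LMPTP-A, protein tyrosine phosphatase of low molecular weight; Input: 0.625 nM enzyme; Incubation: 50 min dark incubation at room temperature; Signal: endpoint fluorescence intensity from OMFP dephosphorylation; Read-out basis: % inhibition versus control wells.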
CSN deneddyl inh: inhibitors of human CSN-mediated cullin deneddylation. Q92905. Purified CSN, SCF-Nedd8-OG deneddylation, fluorescence polarization. inhibition, % at 12.5 µM. hit rate 0.38% among 360,000. AID 651999;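 active = pattern-corrected inhibition above about 35%, with an unprinted fluorescence ratio check between 0.5 and 1.5, limit read from the data, passing the limit was not always enough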;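 also: 0% = enzyme with substrate and 100% = substrate without enzyme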
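Test system: purified human Csn5 enzyme expressed in HEK293T cells. Amount: 0.24 nM enzyme. Reagent: SCFSkp2-Nedd8OG substrate at 10 nM final. Schedule: 90 min incubation of compound, enzyme and substrate at room temperature. Detection: fluorescence polarization. Read-out: % inhibition of substrate cleavage by Csn5.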
STEP block: inhibitors of human striatal-enriched phosphatase STEP | P54829 | recombinant STEP, OMFP fluorogenic substrate, fluorescence | inhibition, % at 20 µM | hit rate 0.25% among 360,000;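 active = inhibition at 20 µM, scaled per plate between control wells, above about 37%, limit read from the data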;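 also: 0% = DMSO with enzyme and substrate and 100% = substrate only without enzyme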
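System: isolated STEP enzyme; schedule: 20 min enzyme reaction at room temperature, protected from light; medium: Bis-Tris buffer pH 6.0, 2.5 mM DTT, 0.005% Tween 20; signal: fluorescence, 480/540 nm; dosing: single compound dose of 20 µM, 1% DMSO final; also added: OMFP substrate, 25 µM final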
SUMO1 PPI mod: alters human SUMO1 binding to SIM partners. AID 602429. inhibition, % at 20 µM. hit rate 0.33% among 360,000. P63165. SUMO1 binding to a labelled peptide, TR-FRET, 1 h; in the data active = inhibition above about 37%
Scp-1 inhibitor: blocks human Scp-1 phosphatase activity; Recombinant Scp1, phosphopeptide, malachite green phosphate absorbance; inhibition, % at 20 µM; hit rate 0.88% among 340,000; AID 493091;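 active = inhibition above about 50% at 20 µM, limit read from the data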;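 also: plate controls were DMSO wells with enzyme for no effect and wells lacking enzyme for full effect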
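Material – SCP-1 phosphatase catalytic domain, residues 76-261 · Buffer or medium – Acidic Tris acetate buffer with magnesium and detergent · Also added – Phospho 17-mer peptide substrate · Compound – single 20 µM dose, 1% DMSO · Times – 45 min room-temperature reaction, 5 min colour, 30 min stabiliser · Technique – Phosphate-binding colour reagent, absorbance read at 630 nm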
DNMT1 inh: DNMT1 (human) enzyme inhibition; P26358; DNMT1 molecular beacon, Hinp1I cleavage, fluorescence; inhibition (reported as % activation of signal), % at 10 µM; hit rate 0.83% among 360,000; in the data active = inhibition above about 50%
Scp1 confirm: confirmation of human Scp-1 phosphatase inhibitors. inhibition, % at 20 µM. recombinant SCP-1 catalytic domain, phosphate release, malachite green absorbance. AID 540281. hit rate 61% among 2,500. shares compounds with Scp-1 inhibitor;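 also: plate controls were DMSO with enzyme for no effect and buffer wells lacking enzyme for full effect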
Scp-1 MG ctr: interferes with malachite green readout, flagging false Scp-1 hits; apparent inhibition (interference), % at 20 µM; Colorimetric interference counterscreen, malachite green absorbance 630 nm; AID 540313; shares compounds with Scp-1 inhibitor; 2,500 tested, under 10 active;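 also: compounds added after enzyme reaction finished so only phosphate colour detection is probed; plate controls were DMSO wells with completed Scp-1 reaction for no effect and substrate wells lacking enzyme for full effect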
Scp-1 Tm shift: validation of human Scp-1 inhibitors by thermal shift binding | shares compounds with Scp-1 inhibitor | AID 540329 | Recombinant SCP1, Sypro Orange thermal shift Tm | thermal shift relative to vanadate control, % at 40 µM | hit rate 25% among 1,500;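 active = substances whose mean melting-temperature shift, as a percentage of the reference inhibitor's shift, reaches about 5.3%, limit read from the data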;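 also: 0% = Tm of DMSO wells and 100% = Tm with sodium orthovanadate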
* hit, by the source's call; · = no result given.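 The calls were made as follows, unless noted: active = inhibition of at least 30% at 20 µM; inactive = the rest.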

SMILES	LMPTP block	CSN deneddyl inh	STEP block	SUMO1 PPI mod	Scp-1 inhibitor	DNMT1 inh	Scp1 confirm	Scp-1 MG ctr	others
CC(C[N+](C)(C)C)OC(=O)C1(c2ccccc2)CCCC1 (stereo not drawn)	-2	-2	-3	3	63*	0	-20	-16
O=C(Nc1nc(-c2ccco2)c(-c2ccco2)s1)c1cnccn1	·	·	·	·	36	·	·	·
CCOC(=O)c1ccc2c(c1)n(CC)c(/C=C/Nc1ccccc1)[n+]2CC	-1	6	-3	-3	62*	5	-10	-11
O=C(O)c1ccc(-n2c(-c3cc(-c4ccco4)[nH]n3)n[nH]c2=S)cc1	-2	42*	6	27	67*	43	69*	-8	Scp-1 Tm shift=-6
COc1cccc(C(=O)OCC(=O)Nc2sc3c(c2C(N)=O)CCC3)c1O	11	33	5	34	62*	48	72*	-6	Scp-1 Tm shift=9.7*
COCCN(C(=O)C1CC(=O)N(Cc2ccc(C)cc2)C1)c1c(N)n(CC(C)C)c(=O)[nH]c1=O (stereo not drawn)	1	3	-3	1	0	-2	·	·
O=C(O)C1(S(=O)(=O)CCC(F)=C(F)F)CC1	-1	-13	0	-6	98*	1	-6	-7
CC(C)c1ccc2oc(-c3ccc(NC(=O)c4ncn[nH]4)cc3)nc2c1	3	-3	13	47*	91*	37	53*	-7	Scp-1 Tm shift=-14
O=C1/C(=C\c2ccco2)SC(=S)N1Cc1ccccc1	6	15	2	-2	-2	2	·	·
O=C(Nc1ccccc1)Nc1nnc(-c2ccccc2)s1	-2	-3	0	1	1	20	·	·
O=C(Nc1cccc(NC(=O)C2CCCO2)c1)C1CCCO1 (stereo not drawn)	-2	2	-2	1	56*	0	-14	-13
Cn1c(NNC(=O)c2cccc3ccccc23)cc(=O)n(C)c1=O	-2	0	0	-10	-1	-5	-4	1
C/C(=N\NC(=O)c1ccccc1O)C1C(=O)c2ccccc2C1=O	2	0	0	12	-8	-18	·	·
COc1ccc(NC(=O)Nc2cccc3[nH]c([C@@H]4O[C@H](CO)[C@@H](O)[C@H](O)[C@H]4O)nc23)cc1OC1CCCC1	3	-1	0	-4	·	-2	·	·
O=C(CNS(=O)(=O)c1ccc(Br)cc1Cl)OCC(=O)N1CCCC1=O	-2	0	-1	0	3	5	-11	-14
CSc1cccc(N2CC(C(=O)Nc3cccc(S(=O)(=O)N4CCCC4)c3)CC2=O)c1 (stereo not drawn)	1	-2	-3	-1	74*	0	76*	-24	Scp-1 Tm shift=-14
CCOc1ccc(N=NC2C(=O)N(C(N)=S)N=C2C)cc1 (stereo not drawn)	2	0	7	-34	4	-2	·	·
COCCCN(C(=O)c1cc(-c2ccco2)nc2ccccc12)c1c(N)n(Cc2ccccc2)c(=O)[nH]c1=O	11	21	-1	-4	64*	30	47*	-10	Scp-1 Tm shift=5.4*
CC(C)(CC(=O)O)CC(=O)Nc1ccc(Cl)c(Cl)c1	-2	-2	1	0	-7	2	·	·
COCCN(C(=O)COC(=O)Cc1coc2cc3c(cc12)CCC3)c1c(N)n(Cc2ccccc2)c(=O)[nH]c1=O	18	10	24	11	67*	31	55*	-22	Scp-1 Tm shift=-25
